Laboratory results as given in ChEMBL document CHEMBL3091309, “A CD4 mimic as an HIV entry inhibitor: pharmacokinetics” (Bioorg Med Chem, 2013).

Key:
[1] = Half life in rhesus monkey at 13.4 mg/kg, iv by HPLC analysis; assay type: ADME, organism-based, Macaca mulatta; parameters: dose 13.4 mg/kg, route intravenous; conditions: in vivo
Summary of the method: (§1)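 Dosed by cephalic vein injection in 30 mL 0.1 M sodium phosphate buffer with NaCl, pH 7.4. Blood (3.0 mL) was drawn at 0, 0.5, 1, 2, 4 and 24 h. Plasma was separated and stored at -80°C, then MeOH-extracted. Supernatant was spiked with phenol internal standard (final 150 µg/mL) and filtered for HPLC, quantified against a peak-area-ratio calibration curve.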

[2] = Volume of distribution in rhesus monkey at 13.4 mg/kg, iv after 24 hrs by HPLC analysis; assay type: ADME, organism-based, Macaca mulatta; parameters: dose 13.4 mg/kg, route intravenous; conditions: in vivo; summary of the method: as §1
[3] = Initial plasma concentration in rhesus monkey at 13.4 mg/kg, iv; assay type: ADME, organism-based, Macaca mulatta; parameters: dose 13.4 mg/kg, route intravenous; summary of the method: as §1
[4] = Initial plasma concentration in Jcl:Sprague-Dawley rat at 14 mg/kg, iv by HPLC analysis; assay type: ADME, organism-based; parameters: dose 14 mg/kg, route intravenous
Summary of the method: (§2)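 Jcl:SD rats (6 weeks old) dosed iv via tail vein with 2.5 mg 2-HCl in 1.0 mL saline. Plasma sampled from 15 to 240 min and assayed by HPLC with phenol internal standard. Parameters derived from the plasma concentration–time course.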

Rattus norvegicus [5] = test: Volume of distribution in Jcl:Sprague-Dawley rat at 14 mg/kg, iv by HPLC analysis; assay type: ADME, organism-based; parameters: dose 14 mg/kg, route intravenous; conditions: in vivo; summary of the method: as §2
[6] = Half life in Jcl:Sprague-Dawley rat at 2.5 mg, iv by HPLC analysis; conditions: in vivo
[7] = Adsorption in rhesus monkey blood cells assessed as YYA-021 level at 1 mg/ml after 2 hrs by HPLC analysis; assay type: ADME, cell-based, Macaca mulatta
Summary of the method: (§3)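 Macaque whole blood (1.0 mL) spiked with 2-HCl in saline (5 mg/mL stock, 0.25 mL), incubated 37°C for 0, 1 or 2 h. Plasma and blood cells separated by centrifugation; cells brought to 1.0 mL with PBS, and an aliquot sonicated. In the re-addition arm, plasma was added to 1 h cells and incubated 1 h more. MeOH-extracted supernatants, phenol internal standard 600 µg/mL final, analyzed by HPLC.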

[8] = Adsorption in rhesus monkey blood cells assessed as YYA-021 level at 1 mg/ml after 1 hr followed by plasma addition by HPLC analysis; assay type: ADME, cell-based, Macaca mulatta; summary of the method: as §3
Plasma [9] = test: Adsorption in rhesus monkey plasma assessed as YYA-021 level at 1 mg/ml preincubated for 1 hr followed by plasma addition measured after 1 hr by HPLC analysis; assay type: ADME, cell-free, Macaca mulatta; summary of the method: as §3
Plasma [10] = test: Adsorption in rhesus monkey plasma assessed as YYA-021 level at 1 mg/ml after 1 hr followed by plasma addition by HPLC analysis; assay type: ADME, cell-free, Macaca mulatta; summary of the method: as §3
[11] = Adsorption in rhesus monkey blood cells assessed as YYA-021 level at 1 mg/ml after 1 hr by HPLC analysis; assay type: ADME, cell-based, Macaca mulatta; summary of the method: as §3
Plasma [12] = test: Adsorption in rhesus monkey plasma assessed as YYA-021 level at 1 mg/ml after 1 hr by HPLC analysis; assay type: ADME, cell-free, Macaca mulatta; summary of the method: as §3
[13] = Adsorption in rhesus monkey blood cells assessed as YYA-021 level at 1 mg/ml measured immediately by HPLC analysis; assay type: ADME, cell-based, Macaca mulatta; summary of the method: as §3
Plasma [14] = test: Plasma concentration in rhesus monkey at 13.4 mg/kg, iv measured immediately by HPLC analysis; assay type: ADME, organism-based, Macaca mulatta; parameters: dose 13.4 mg/kg, route intravenous; conditions: in vivo
Summary of the method: (§4)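 Macaque given 70.6 mg 2-HCl in 30 mL 0.1 M sodium phosphate buffer with NaCl, pH 7.4, by cephalic vein injection. Blood (3.0 mL) taken at 0, 0.5, 1, 2, 4 and 24 h, and plasma stored at -80°C. Plasma extracted with MeOH and spiked with phenol (150 µg/mL final). Quantified by HPLC on a 20–35% CH3CN (0.1% TFA) gradient over 30 min.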

Plasma [15] = test: Adsorption in rhesus monkey plasma at 1 mg/ml preincubated for 1 hr followed by plasma addition measured after 1 hr by HPLC analysis; assay type: ADME, cell-free, Macaca mulatta; summary of the method: as §3
Rattus norvegicus [16] = test: Toxicity in iv dosed Jcl:Sprague-Dawley rat assessed as renal and hepatic dysfunction; assay type: organism-based; conditions: in vivo
[17] = Adsorption in rhesus monkey blood cells at 1 mg/ml after 2 hrs by HPLC analysis; assay type: ADME, cell-based, Macaca mulatta; summary of the method: as §3
Plasma [18] = test: Adsorption in rhesus monkey plasma at 1 mg/ml after 2 hrs by HPLC analysis; assay type: ADME, cell-free, Macaca mulatta; summary of the method: as §3
[19] = Adsorption in rhesus monkey blood cells at 1 mg/ml after 1 hr followed by plasma addition by HPLC analysis; assay type: ADME, cell-based, Macaca mulatta; summary of the method: as §3
Plasma [20] = test: Adsorption in rhesus monkey plasma at 1 mg/ml after 1 hr followed by plasma addition by HPLC analysis; assay type: ADME, cell-free, Macaca mulatta; summary of the method: as §3
[21] = Adsorption in rhesus monkey blood cells at 1 mg/ml after 1 hr by HPLC analysis; assay type: ADME, cell-based, Macaca mulatta; summary of the method: as §3
Plasma [22] = test: Adsorption in rhesus monkey plasma at 1 mg/ml after 1 hr by HPLC analysis; assay type: ADME, cell-free, Macaca mulatta; summary of the method: as §3
[23] = Adsorption in rhesus monkey blood cells at 1 mg/ml measured immediately by HPLC analysis; assay type: ADME, cell-based, Macaca mulatta; summary of the method: as §3
Plasma [24] = test: Adsorption in rhesus monkey plasma at 1 mg/ml measured immediately by HPLC analysis; assay type: ADME, cell-free, Macaca mulatta; summary of the method: as §3
[25] = Plasma concentration in rhesus monkey at 13.4 mg/kg, iv after 24 hrs by HPLC analysis; assay type: ADME, organism-based, Macaca mulatta; parameters: dose 13.4 mg/kg, route intravenous; summary of the method: as §4
[26] = Plasma concentration in rhesus monkey at 13.4 mg/kg, iv after 4 hrs by HPLC analysis; assay type: ADME, organism-based, Macaca mulatta; parameters: dose 13.4 mg/kg, route intravenous; summary of the method: as §4
[27] = Plasma concentration in rhesus monkey at 13.4 mg/kg, iv after 1 hr by HPLC analysis; assay type: ADME, organism-based, Macaca mulatta; parameters: dose 13.4 mg/kg, route intravenous; summary of the method: as §4
[28] = Plasma concentration in rhesus monkey at 13.4 mg/kg, iv after 2 hrs by HPLC analysis; assay type: ADME, organism-based, Macaca mulatta; parameters: dose 13.4 mg/kg, route intravenous; summary of the method: as §4
[29] = Plasma concentration in rhesus monkey at 13.4 mg/kg, iv after 0.5 hrs by HPLC analysis; assay type: ADME, organism-based, Macaca mulatta; parameters: dose 13.4 mg/kg, route intravenous; summary of the method: as §4
Rhesus monkey [30] = test: Toxicity in iv dosed rhesus monkey; assay type: organism-based, Macaca mulatta; conditions: in vivo
Rhesus monkey [31] = test: Toxicity in rhesus monkey assessed as prolonged PR interval in bradycardia at 70.6 mg, iv; assay type: organism-based, Macaca mulatta; conditions: in vivo
Rhesus monkey [32] = test: Toxicity in rhesus monkey assessed as prolonged PR interval in electrocardiogram at 70.6 mg, iv; assay type: organism-based, Macaca mulatta; conditions: in vivo
Rhesus monkey [33] = test: Toxicity in rhesus monkey assessed as mydriasis at 70.6 mg, iv; assay type: organism-based, Macaca mulatta; conditions: in vivo
[34] = Plasma concentration in Jcl:Sprague-Dawley rat at 14 mg/kg, iv after 240 mins by HPLC analysis; assay type: ADME, organism-based; parameters: dose 14 mg/kg, route intravenous
Summary of the method: (§5)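 6-week-old Jcl:SD rats given 2.5 mg 2-HCl in 1.0 mL saline by tail-vein injection. Tail-vein blood drawn at 15, 30, 45, 60, 120 and 240 min and centrifuged to plasma. Plasma stored at -80°C, mixed with phenol internal standard (62.5 µg/mL final), filtered and quantified by HPLC. Standard curve from peak-area ratio to phenol.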

Plasma [35] = test: Adsorption in rhesus monkey plasma assessed as YYA-021 level at 1 mg/ml measured immediately by HPLC analysis; assay type: ADME, cell-free, Macaca mulatta; summary of the method: as §3
[36] = Plasma concentration in Jcl:Sprague-Dawley rat at 14 mg/kg, iv after 45 mins by HPLC analysis; assay type: ADME, organism-based; parameters: dose 14 mg/kg, route intravenous; summary of the method: as §5
[37] = Plasma concentration in Jcl:Sprague-Dawley rat at 14 mg/kg, iv after 60 mins by HPLC analysis; assay type: ADME, organism-based; parameters: dose 14 mg/kg, route intravenous; summary of the method: as §5
[38] = Plasma concentration in Jcl:Sprague-Dawley rat at 14 mg/kg, iv after 30 mins by HPLC analysis; assay type: ADME, organism-based; parameters: dose 14 mg/kg, route intravenous; summary of the method: as §5
[39] = Plasma concentration in Jcl:Sprague-Dawley rat at 14 mg/kg, iv after 15 mins by HPLC analysis; assay type: ADME, organism-based; parameters: dose 14 mg/kg, route intravenous; summary of the method: as §5
Rattus norvegicus [40] = test: Toxicity in Jcl:Sprague-Dawley rat assessed as change in body weight at 5 mg/kg, iv after 2 weeks relative to control; assay type: organism-based; parameters: dose 5 mg/kg, route intravenous; conditions: in vivo, 336 h

Cc1ccc(NC(=O)C(=O)NC2CC(C)(C)NC(C)(C)C2)cc1
half-life [1]: 98.4 min | Vd [2]: 47.1 L | C0 [3]: 1500 ng/mL | C0 [4]: 17300 ng/mL | Vd (Rattus norvegicus [5]): 145 mL | half-life [6]: 8.46 min

Cc1ccc(NC(=O)C(=O)NC2CC(C)(C)NC(C)(C)C2)cc1.Cl
Activity [7]: 61 µg/mL | Activity [8]: 17.9 µg/mL | Activity (Plasma [9]): 46 µg/mL | Activity (Plasma [10]): 92.4 µg/mL | Activity [11]: 67.2 µg/mL | Activity (Plasma [12]): 102 µg/mL | Activity [13]: 64.2 µg/mL | Cp (Plasma [14]): 149 ng/mL | Activity (Plasma [15]): 51.2 µg/mL | MTD (Rattus norvegicus [16]): 2.5 mg | Activity [17]: 68 µg/mL | Activity (Plasma [18]): 105 µg/mL | Activity [19]: 19.9 µg/mL | Activity (Plasma [20]): 102.9 µg/mL | Activity [21]: 74.8 µg/mL | Activity (Plasma [22]): 113.6 µg/mL | Activity [23]: 71.5 µg/mL | Activity (Plasma [24]): 133.7 µg/mL | concentration at 24 h [25]: 415 ng/mL | concentration at 4 h [26]: 392 ng/mL | concentration at 1 h [27]: 1260 ng/mL | concentration at 2 h [28]: 1090 ng/mL | concentration at 0.5 h [29]: 1330 ng/mL | MTD (Rhesus monkey [30]): 35.3 mg | Activity (Rhesus monkey [31]): Toxic | Activity (Rhesus monkey [32]): Toxic | Activity (Rhesus monkey [33]): Toxic | concentration at 4 h [34]: 1120 ng/mL | Activity (Plasma [35]): 120 µg/mL | concentration at 0.75 h [36]: 1510 ng/mL | concentration at 1 h [37]: 620 ng/mL | concentration at 0.5 h [38]: 2100 ng/mL | concentration at 0.25 h [39]: 6010 ng/mL | Activity (Rattus norvegicus [40]): Non-toxic
